Drawing on ChEMBL document CHEMBL1240500, “Peptidyl alpha-ketoamides with nucleobases, methylpiperazine, and dimethylaminoalkyl substituents as calpain inhibitors” (J Med Chem, 2010), this text covers Ki, Ratio and concentration for eleven compounds.

The target in data set [1] is T1, Calpain-2 catalytic subunit (Sus scrofa, UniProt P43367).
T1 sequence (P43367 whole entry): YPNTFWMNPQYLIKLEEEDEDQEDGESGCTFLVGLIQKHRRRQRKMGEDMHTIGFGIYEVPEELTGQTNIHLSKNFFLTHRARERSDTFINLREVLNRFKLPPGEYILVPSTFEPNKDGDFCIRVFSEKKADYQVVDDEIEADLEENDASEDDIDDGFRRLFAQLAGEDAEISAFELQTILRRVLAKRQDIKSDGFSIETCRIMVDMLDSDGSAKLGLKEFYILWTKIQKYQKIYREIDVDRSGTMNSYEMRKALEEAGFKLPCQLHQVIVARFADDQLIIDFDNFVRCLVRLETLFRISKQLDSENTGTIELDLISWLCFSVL
In words: Inhibition of porcine kidney calpain 2.

Another data set concerns the target Cathepsin B (Homo sapiens, UniProt P07858). In words: Inhibition of human liver cathepsin B. In a few lines:
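Human liver cathepsin B was DTT-activated (final 0.4 µM) in 0.1 M NaHPO4 pH 6.0 with 1.25 mM EDTA, 0.01% Brij and <5% DMSO. Cbz-Arg-Arg-AMC was used at 0.5, 0.2 and 0.1 µM, with ≥5 inhibitor concentrations. AMC fluorescence was read at ex 360/em 465 nm. Ki was taken from Dixon plots of 1/v versus [I].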

Data set [2] concerns the target T2, Calpain-1 catalytic subunit (Sus scrofa, UniProt P35750).
T2 sequence (P35750 whole entry): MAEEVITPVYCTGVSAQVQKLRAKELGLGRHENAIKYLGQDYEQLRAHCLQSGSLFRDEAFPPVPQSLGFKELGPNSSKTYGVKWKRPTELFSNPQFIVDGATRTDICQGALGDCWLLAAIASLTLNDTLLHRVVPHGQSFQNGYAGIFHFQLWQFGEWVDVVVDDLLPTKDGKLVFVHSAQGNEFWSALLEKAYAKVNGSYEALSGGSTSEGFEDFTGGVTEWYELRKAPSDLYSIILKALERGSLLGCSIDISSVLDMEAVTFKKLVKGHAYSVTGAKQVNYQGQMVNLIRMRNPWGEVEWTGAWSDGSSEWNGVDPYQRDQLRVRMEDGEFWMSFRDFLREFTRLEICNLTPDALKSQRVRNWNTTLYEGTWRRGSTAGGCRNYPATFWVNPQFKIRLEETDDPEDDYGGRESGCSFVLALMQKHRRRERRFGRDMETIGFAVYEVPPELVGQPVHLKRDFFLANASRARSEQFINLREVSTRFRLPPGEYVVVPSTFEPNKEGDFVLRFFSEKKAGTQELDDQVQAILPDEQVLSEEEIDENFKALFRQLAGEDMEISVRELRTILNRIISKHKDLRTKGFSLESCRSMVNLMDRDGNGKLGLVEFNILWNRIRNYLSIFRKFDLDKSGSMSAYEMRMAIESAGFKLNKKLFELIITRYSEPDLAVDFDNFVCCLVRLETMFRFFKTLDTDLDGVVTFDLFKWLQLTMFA
In words: Inhibition of porcine erythrocyte calpain 1.

Data set [3] concerns the target T3, Calpain-1 catalytic subunit (Sus scrofa) (UniProt P35750).
T3 sequence (whole entry): T2 sequence (P35750 whole entry)
In words: Ratio of compound Ki to AK295 Ki for porcine erythrocyte calpain 1.

Data set [4] is described as follows: Drug level in C57BL/6 mouse brain at 24 mg/kg, sc after 8 hrs by HPLC analysis. The class given is ADME, organism-based. Further details: dose 24 mg/kg, route subcutaneous. Particulars: read-out: Drug uptake. In a few lines: (§1)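 7-week-old female C57BL/6 mice (N = 3 per time point) got 24 mg/kg subcutaneously, were perfused with buffered saline at 37 °C, and were killed at 1, 2, 4 or 8 h. Brain was homogenized 5% w/v in water with internal standard spiked in. LC-MS/MS used ESI+ MRM and a Symmetry Shield C18 column. Quantitation was by peak-area ratio against plasma calibration standards.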

Data set [5] in a line: Drug level in C57BL/6 mouse brain at 24 mg/kg, sc after 2 hrs by HPLC analysis. The format is ADME, organism-based. Further details: dose 24 mg/kg, route subcutaneous. The note with it: read-out: Drug uptake. In a few lines: as §1
Data set [6] is described as follows: Drug level in C57BL/6 mouse peripheral nerve at 24 mg/kg, iv after 1 hr by HPLC analysis. The class given is ADME, organism-based. The note with it: read-out: Drug uptake. Further details: dose 24 mg/kg, route intravenous. In a few lines:
(§2)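 7-week-old female C57BL/6 mice got 24 mg/kg subcutaneously (N = 2) or intravenously (N = 3). They were perfused with buffered saline at 37 °C and killed at 1 h. Tissues were homogenized 5% w/v in water with internal standard. LC-MS/MS used ESI+ MRM and a Zorbax Extend C18 column. Concentration came from the analyte/internal-standard area ratio against calibration standards made in undosed control tissue (0.10–1.00 µM). Errors came from repeat injections.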

A short description of data set [7]: Drug level in C57BL/6 mouse spleen at 24 mg/kg, sc after 1 hr by HPLC analysis. More on the design: dose 24 mg/kg, route subcutaneous. The format is ADME, organism-based. Particulars: read-out: Drug uptake. In a few lines: as §2
Data set [8] in a line: Drug level in C57BL/6 mouse spleen at 24 mg/kg, iv after 1 hr by HPLC analysis. The format is ADME, organism-based. Further details: dose 24 mg/kg, route intravenous. The note with it: read-out: Drug uptake. In a few lines: as §2
The nature of data set [9]: Drug level in C57BL/6 mouse kidney at 24 mg/kg, iv after 1 hr by HPLC analysis. Further details: dose 24 mg/kg, route intravenous. Particulars: read-out: Drug uptake. The format is ADME, organism-based. In a few lines:
as §2

Data set [10] can be described thus: Drug level in C57BL/6 mouse heart at 24 mg/kg, iv after 1 hr by HPLC analysis. The class given is ADME, organism-based. More on the design: dose 24 mg/kg, route intravenous. Particulars: read-out: Drug uptake. In a few lines:
as §2

The nature of data set [11]: Drug level in C57BL/6 mouse kidney at 24 mg/kg, sc after 1 hr by HPLC analysis. The class given is ADME, organism-based. Further details: dose 24 mg/kg, route subcutaneous. Particulars: read-out: Drug uptake. In a few lines:
as §2

The nature of data set [12]: Drug level in C57BL/6 mouse liver at 24 mg/kg, iv after 1 hr by HPLC analysis. The format is ADME, organism-based. More on the design: dose 24 mg/kg, route intravenous. Particulars: read-out: Drug uptake. In a few lines:
as §2

Data set [13] in a line: Drug level in C57BL/6 mouse heart at 24 mg/kg, sc after 1 hr by HPLC analysis. The format is ADME, organism-based. Further details: dose 24 mg/kg, route subcutaneous. The note with it: read-out: Drug uptake. In a few lines:
as §2

Data set [14] in a line: Drug level in C57BL/6 mouse liver at 24 mg/kg, sc after 1 hr by HPLC analysis. The format is ADME, organism-based. Further details: dose 24 mg/kg, route subcutaneous. Particulars: read-out: Drug uptake. In a few lines: as §2
Data set [15] in a line: Drug level in C57BL/6 mouse serum at 24 mg/kg, sc after 1 hr by HPLC analysis. The class given is ADME, organism-based. More on the design: dose 24 mg/kg, route subcutaneous. The note with it: read-out: Drug uptake. In a few lines: as §2

As a reminder, the Ki is a measure of affinity in units of concentration, obtained from inhibition or displacement. In the case of `CC(C)C[C@H](NC(=O)OCc1ccccc1)C(=O)NC(Cc1ccccc1)C(=O)C(=O)NCCCN(C)C` (some centres undefined), the inhibition constant Ki in data set [1] was determined as 844 nM; at Cathepsin B, 75500 nM; in data set [2] it was 226 nM.

Take `CCC(NC(=O)[C@H](CC(C)C)NC(=O)OCc1ccccc1)C(=O)C(=O)NCCCn1cnc2c(N)nc(OC)nc21` (some centres undefined): the Ratio in [3] stood at 3. The inhibition constant (Ki) in data set [1] stood at 77 nM; at Cathepsin B it was 880 nM; in [2], 23 nM.

In the case of `CCC(NC(=O)[C@H](CC(C)C)NC(=O)OCc1ccccc1)C(=O)C(=O)NCCCn1cnc2c(N)ncnc21` (some centres undefined), the Ratio in [3] stood at 3. Further, the concentration at 8 h in data set [4] amounted to 1170 ng/g. For the same compound, the Ki in data set [1] was 70 nM; on Cathepsin B, 800 nM; in data set [2], 53 nM.

Regarding `CCC(NC(=O)[C@H](CC(C)C)NC(=O)OCc1ccccc1)C(=O)C(=O)NCCCN1CCN(C)CC1` (some centres undefined), the inhibition constant (Ki) in data set [1] worked out at 286 nM; at Cathepsin B, 1420 nM; in data set [2] it was 640 nM. Moreover, the concentration at 2 h in data set [5] was determined as 1140 ng/g.

Consider `COc1nc(N)c2ncn(CCCNC(=O)C(=O)C(Cc3ccccc3)NC(=O)[C@H](CC(C)C)NC(=O)OCc3ccccc3)c2n1` (some centres undefined), for which the Ratio in data set [3] turned out to be 3. Besides, the inhibition constant Ki came out at 209 nM in data set [1], 2340 nM at Cathepsin B and 41 nM in data set [2].

For `CC(C)C[C@H](NC(=O)OCc1ccccc1)C(=O)NC(Cc1ccccc1)C(=O)C(=O)NCCCn1ccc(N)nc1=O` (some centres undefined), the Ki in data set [1] worked out at 438 nM; at Cathepsin B, 440 nM; in [2], 480 nM.

For `CC(C)C[C@H](NC(=O)OCc1ccccc1)C(=O)NC(Cc1ccccc1)C(=O)C(=O)NCCCN1CCN(C)CC1` (some centres undefined), the inhibition constant Ki in [1] was found to be 6360 nM; on Cathepsin B, 111000 nM; in [2], 1370 nM.

On to `CC(C)C[C@H](NC(=O)OCc1ccccc1)C(=O)NC(Cc1ccccc1)C(=O)C(=O)NCCN(C)C` (some centres undefined), for which the figures for the Ki (in data set [1]; at Cathepsin B; in data set [2]) were 3520 nM, 475000 nM and 711 nM, respectively.

On to `CC(C)C[C@H](NC(=O)OCc1ccccc1)C(=O)NC(Cc1ccccc1)C(=O)C(=O)NCCCn1cnc2c(N)ncnc21` (some centres undefined), for which the Ratio in data set [3] was determined as 3. Also, the inhibition constant (Ki) was 68 nM in [1], 1750 nM on Cathepsin B and 55 nM in data set [2].

As for `CCC(NC(=O)[C@H](CC(C)C)NC(=O)OCc1ccccc1)C(=O)C(=O)NCCCN1CCOCC1` (some centres undefined), the concentration at 1 h in data set [6] stood at 333 ng/g; in [7], 1380 ng/g; in [8], 1320 ng/g; in [9] it was 1820 ng/g; in data set [10] it was 561 ng/g; in data set [11] it was 936 ng/g. Also, the concentration at 1 h in data set [12] amounted to 943 ng/g; in data set [13], 541 ng/g; in [14], 1550 ng/g; in [15], 895 ng/g. Also, the Ki in [1] was 41 nM; at Cathepsin B, 6900 nM; in data set [2] it was 150 nM.

For `CCC(NC(=O)[C@H](CC(C)C)NC(=O)OCc1ccccc1)C(=O)C(=O)NCCCn1ccc(N)nc1=O` (some centres undefined), the inhibition constant Ki in [1] is 1140 nM; at Cathepsin B, 750 nM; in [2] it was 165 nM.
